Data set [1] deals with T1, Inhibitor of nuclear factor kappa-B kinase subunit alpha (Homo sapiens, UniProt O15111).
T1 sequence (O15111 whole entry): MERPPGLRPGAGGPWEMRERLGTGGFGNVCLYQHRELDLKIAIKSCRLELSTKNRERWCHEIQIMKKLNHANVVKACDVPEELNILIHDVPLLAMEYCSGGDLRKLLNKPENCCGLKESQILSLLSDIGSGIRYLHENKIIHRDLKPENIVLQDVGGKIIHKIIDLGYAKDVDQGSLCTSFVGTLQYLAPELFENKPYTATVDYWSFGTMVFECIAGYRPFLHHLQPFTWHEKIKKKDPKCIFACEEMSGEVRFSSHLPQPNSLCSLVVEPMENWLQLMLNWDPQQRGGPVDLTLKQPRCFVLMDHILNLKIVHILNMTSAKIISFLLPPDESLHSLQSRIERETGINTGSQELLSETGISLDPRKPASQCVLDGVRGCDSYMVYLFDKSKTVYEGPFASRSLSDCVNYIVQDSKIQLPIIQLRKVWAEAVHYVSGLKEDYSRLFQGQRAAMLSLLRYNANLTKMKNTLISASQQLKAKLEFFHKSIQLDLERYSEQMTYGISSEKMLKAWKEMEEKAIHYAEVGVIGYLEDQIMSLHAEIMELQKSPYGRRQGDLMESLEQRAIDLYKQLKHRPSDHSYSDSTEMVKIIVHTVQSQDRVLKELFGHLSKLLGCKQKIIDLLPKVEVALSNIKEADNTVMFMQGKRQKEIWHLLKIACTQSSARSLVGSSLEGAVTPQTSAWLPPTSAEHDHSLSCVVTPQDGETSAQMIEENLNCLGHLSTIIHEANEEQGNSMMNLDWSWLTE
As to the kind of experiment: Inhibition of IKK1-mediated phosphorylation of GST-IkappaBalpha fusion protein afterr 60 mins by fluorescence polarization assay. Put shortly:
(§1)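 GST-IκBα (50 µg/mL) with 20 µM ATP in 25 mM Tris-HCl pH 7.5, 7.5 mM MgCl2, 1 mM DTT, 5% glycerol, BSA; reaction started by adding IKK enzyme (IKK-2 typically 3 µg/mL final) at room temperature. Stopped after 60 min with 33 mM EDTA. Phospho-IκBα quantified by fluorescence polarization, competing with a fluorescein-labelled phosphopeptide for anti-phospho-IκBα antibody.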
On the technique in general: In fluorescence polarisation assays a small probe gives low polarisation when free and higher when bound to something large.

The target in data set [2] is T2, Inhibitor of nuclear factor kappa-B kinase subunit beta (Homo sapiens, UniProt O14920).
T2 sequence (O14920 whole entry): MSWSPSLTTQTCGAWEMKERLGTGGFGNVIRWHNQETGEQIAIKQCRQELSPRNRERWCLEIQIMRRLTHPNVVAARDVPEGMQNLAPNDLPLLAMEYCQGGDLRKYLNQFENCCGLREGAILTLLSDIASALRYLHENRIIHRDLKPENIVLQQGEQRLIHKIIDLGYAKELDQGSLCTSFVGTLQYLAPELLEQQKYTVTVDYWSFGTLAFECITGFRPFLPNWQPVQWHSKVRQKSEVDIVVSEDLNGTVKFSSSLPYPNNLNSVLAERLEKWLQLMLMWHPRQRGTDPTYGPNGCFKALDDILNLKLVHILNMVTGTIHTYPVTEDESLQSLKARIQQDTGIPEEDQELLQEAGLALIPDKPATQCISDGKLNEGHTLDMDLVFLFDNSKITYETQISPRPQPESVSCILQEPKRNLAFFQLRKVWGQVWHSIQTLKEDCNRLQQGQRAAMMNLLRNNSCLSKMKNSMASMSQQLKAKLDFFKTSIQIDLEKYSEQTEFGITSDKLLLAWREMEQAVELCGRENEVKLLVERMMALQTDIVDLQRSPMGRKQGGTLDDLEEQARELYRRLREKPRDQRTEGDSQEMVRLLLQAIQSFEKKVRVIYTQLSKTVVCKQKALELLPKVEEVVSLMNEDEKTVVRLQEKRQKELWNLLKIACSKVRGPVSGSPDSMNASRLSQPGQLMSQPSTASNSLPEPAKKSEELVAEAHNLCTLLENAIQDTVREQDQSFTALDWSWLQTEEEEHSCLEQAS
Description: Inhibition of IKK2-mediated phosphorylation of GST-IkappaBalpha fusion protein afterr 60 mins by fluorescence polarization assay. A digest of the protocol: as §1

The test system of data set [3] is PBMC. As to the kind of experiment: Inhibition of LPS-induced TNFalpha production in human PBMC preincubated for 30 mins before LPS challenge measured afterr 6 hrs by ELISA. In kind it is functional, cell-based. A digest of the protocol:
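PBMCs from healthy donor blood, isolated over ficoll in RPMI containing EDTA and polymyxin, then resuspended in RPMI/10% FBS at 1 × 10^6 cells/mL. Compound preincubated 30 min, then LPS added (25 ng/mL final). Incubated 6 h at 37 °C, 5% CO2; supernatant TNF-α measured by ELISA.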

Data set [4] relates to Liver microsomes. As to the kind of experiment: Metabolic stability in rat liver microsomes assessed as clearance at 3 uM after 1 hr. In kind it is ADME, Microsome. Put shortly:
(§2)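 Liver microsomes (mouse, human or rat) at 1 mg/mL protein with 3 µM compound in 65 mM phosphate buffer pH 7.4 and 1 mM NADPH, 37 °C, 1 h. Samples taken at 0 and 15 min and quenched with acetonitrile. Metabolic rate calculated from parent disappearance between 0 and 15 min.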
In general terms: Microsomes from liver hold many membrane-bound enzymes, among them those of drug oxidation.

The subject of data set [5] is Liver microsomes. As to the kind of experiment: Metabolic stability in human liver microsomes assessed as clearance at 3 uM after 1 hr. In kind it is ADME, Microsome. Put shortly:
as §2

Data set [6] in a line: Metabolic stability in mouse liver microsomes assessed as clearance at 3 uM after 1 hr. In kind it is ADME, Microsome. A digest of the protocol: as §2
Data set [7] in a line: Cmax in rat at 2 mg/kg, iv. Conditions: in vivo. The arrangement: dose 2 mg/kg, route intravenous. In kind it is ADME, organism-based. Put shortly:
(§3)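 Some compounds were dosed as a cassette of five compounds at 2 mg/kg each, after prescreening to exclude potent CYP inhibitors (IC50 < 10 µM).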

Data set [8] in a line: AUC in rat at 2 mg/kg, iv. Type of data set: ADME, organism-based. The arrangement: dose 2 mg/kg, route intravenous. Conditions: plasma. A digest of the protocol:
as §3

Data set [9] is described as follows: Half life in rat at 2 mg/kg, iv. In kind it is ADME, organism-based. Also noted: dose 2 mg/kg, route intravenous. As to conditions: in vivo. Put shortly: as §3
The nature of data set [10]: Clearance in rat at 2 mg/kg, iv. Type of data set: ADME, organism-based. Also noted: dose 2 mg/kg, route intravenous. As to conditions: in vivo. A digest of the protocol:
as §3

Data set [11] can be described thus: Volume of distribution at steady state in rat at 2 mg/kg, iv. As to conditions: in vivo, read-out: Vdss. The arrangement: dose 2 mg/kg, route intravenous. In kind it is ADME, organism-based. Put shortly: as §3
The subject of data set [12] is Mus musculus. As to the kind of experiment: Inhibition of LPS-induced TNFalpha release in serum of BALB/c mouse at 10 mg/kg, po administered 4 hrs before LPS challenge measured afterr 90 mins by ELISA relative to control. In kind it is functional. Put shortly: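 Female BALB/c mice, 6-8 weeks old, acclimated at least 1 week. Compound given orally in 100% PEG300 (0.1 mL) about 4 h before ip LPS (E. coli O111:B4, 0.1 mL of 10 µg/mL in PBS; 50 µg/kg). Vehicle-only controls. Blood taken 90 min after LPS; serum TNF-α by ELISA; mean ± SEM, n = 8 per group.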
In general terms: In an ELISA, binding on a coated surface is turned into a signal by an enzyme label.

By IC50 is commonly meant the concentration that inhibits the measured activity by half. In general, Cmax refers to the highest concentration seen after dosing. A word on the AUC: it is the area under the concentration-time curve, a measure of exposure. A high value points to more exposure. By half-life is commonly meant the time in which the quantity being followed falls by half. The low end stands for rapid decline, the high end for slow decline. For orientation: clearance means a measure of how efficiently the substance is removed, as volume per time. A higher clearance goes with efficient removal. As usually defined, the inhibition in vivo is the drop in the measured response relative to a control, in per cent. Read a low inhibition in vivo as a response near the control.

For `CNc1nc2sc(-c3cccc(CNC(=O)c4csnn4)c3)nc2c2c1ncn2C`, the IC50 in [1] was determined as 10000 nM; in data set [2] it was 16 nM; in [3] it was 82 nM. Also, the CL in [4] was found to be 0.14 nmol/mg/min; in [5], 0.16 nmol/mg/min; in data set [6] it was 0.23 nmol/mg/min. In addition, the Cmax in data set [7] was 3.9 µM. Further, in data set [8], the AUC is 5 µM·h. Also, the half-life in data set [9] was 36 min. This compound returned a clearance in data set [10] of 3 mL/min/kg. For the same compound, in [11], the Vd stood at 0.2 L/kg. Further, the inhibition in vivo at 10 mg/kg in [12] worked out at 50%.

(Values after ChEMBL document CHEMBL1153345, “Novel tricyclic inhibitors of IkappaB kinase” (J Med Chem, 2009).)
